Measured values as given in ChEMBL document CHEMBL4138168, “Design and synthesis of novel thiobarbituric acid derivatives targeting both wild-type and BRAF-mutated melanoma cells” (Eur J Med Chem, 2018).

How the values were obtained:
Type in all cases: functional, cell-based
UACC-903 = test: Cytotoxicity against human UACC-903 cells assessed as cell viability at 25 uM after 48 hrs by MTT assay relative to control; conditions: UACC-903, 48 h
In short: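 MCF10A normal breast epithelial cells were kept in MEGM mammary epithelial medium; the cancer lines were in DMEM with 10% FBS, 37 °C. OD at 570 nm with 630 nm background, expressed relative to control.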

CHL-1 = test: Antiproliferative activity against human CHL-1 cells harboring wild type BRAF after 72 hrs by MTT assay; conditions: CHL-1, 72 h
In short: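 Cells (CHL-1) cultured in DMEM with 10% FBS at 37 °C and treated with compound for 72 h. Viability measured by MTT uptake: 3 h with MTT, DMSO solubilisation, absorbance at 570 nm with 630 nm background subtraction. IC50 taken as the mean of triplicates from at least two independent experiments.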

MDA-MB-231 = test: Antiproliferative activity against ER/PR/HER2 deficient human MDA-MB-231 cells after 48 hrs by MTT assay; conditions: MDA-MB-231, 48 h
In short: (§1)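 3,000 cells per well, grown at 37 °C (DMEM with 10% FBS and penicillin/streptomycin; HCT116 in McCoy's 5A). Cells exposed in triplicate to 0.5–25 μM compound for 48 h. MTT (5 mg/mL PBS stock) added for 3 h, formazan dissolved in DMSO, OD read at 570 nm minus 630 nm background. IC50 from non-linear regression of two independent experiments.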

MCF7 = test: Antiproliferative activity against human MCF7 cells expressing ER/PR/HER2 after 48 hrs by MTT assay; conditions: MCF7, 48 h; in short: as §1
HCT-116 = test: Antiproliferative activity against human HCT116 cells after 48 hrs by MTT assay; conditions: HCT-116, 48 h; in short: as §1
PANC-1 = test: Antiproliferative activity against human PANC1 cells after 48 hrs by MTT assay; conditions: PANC-1, 48 h; in short: as §1

SMILES | IC50 (UACC-903) [µM] | IC50 (CHL-1) [µM] | IC50 (MDA-MB-231) [µM] | IC50 (MCF7) [µM] | IC50 (HCT-116) [µM] | IC50 (PANC-1) [µM]
CCN1C(=O)/C(=C/C=C/c2cccc3ccccc23)C(=O)NC1=S | 23.4 |  |  |  |  | 
O=C1NC(=S)NC(=O)C1=C/C=C/c1ccco1 | 8 | 8.5 | 16.5 | 27.9 | 20.1 | 24.4
O=C1NC(=S)NC(=O)C1=C/C=C/C=C/c1ccccc1 | 6.5 |  |  |  |  | 
C=CCN1C(=O)/C(=C\C=C\c2ccco2)C(=O)N(CC)C1=S | 14.5 | 18.9 |  |  |  | 
C=CCN1C(=O)/C(=C\C=C\c2ccccc2)C(=O)N(CC)C1=S | 21 |  |  |  |  | 
CCN1C(=O)/C(=C\C=C\c2ccco2)C(=O)NC1=S | 16.2 | 13.9 |  |  |  | 
C=CCN1C(=O)C(=C/C=C/c2ccco2)C(=O)N(CC=C)C1=S | 17.6 | 8 |  |  |  | 
C=CCN1C(=O)C(=C/C=C/c2ccccc2)C(=O)N(CC=C)C1=S | 18.1 | 8.1 |  |  |  | 
CCN1C(=O)C(=C/C=C/c2ccco2)C(=O)N(CC)C1=S | 18.8 | 8.6 |  |  |  | 
O=C1NC(=S)NC(=O)C1=C/C=C/c1cccnc1 | 18.4 |  |  |  |  | 
O=C1NC(=[Se])NC(=O)C1=C/C=C/c1ccccc1 | 13.6 | 9.4 |  |  |  | 
C=CCN1C(=O)/C(=C\C=C\c2cccs2)C(=O)NC1=S | 6.7 | 7.5 |  |  |  | 
C=CCN1C(=O)/C(=C\C=C\c2cccs2)C(=O)N(CC)C1=S | 6.1 |  |  |  |  | 
O=C1NC(=[Se])NC(=O)C1=C/C=C/c1ccco1 | 2.3 | 9.7 |  |  |  | 
CCN1C(=O)\C(=C/C=C/C=C/c2ccco2)C(=O)NC1=S | 7.6 |  |  |  |  | 
CCN1C(=O)C(=C/C=C/c2ccccc2)C(=O)N(CC)C1=S | 15.2 | 8.8 |  |  |  | 
O=C1NC(=[Se])NC(=O)C1=C/C=C/c1cccs1 | 7.8 | 6.3 |  |  |  | 
CN1C(=O)/C(=C\C=C\c2cccs2)C(=O)NC1=S | 5.5 | 4.7 | 8.6 | 23.5 | 18.2 | 21
O=C1NC(=S)NC(=O)C1=C/C=C/c1cccc2ccccc12 | 4.2 |  | 4.5 |  | 3.6 | 7.9
CCN1C(=O)/C(=C\C=C\c2cccs2)C(=O)NC1=S | 4.6 |  | 8.5 | 24 | 8.3 | 20.5
O=C1NC(=S)NC(=O)C1=C/C=C/c1ccccc1 | 9.1 | 10.6 |  |  |  | 
CCN1C(=O)/C(=C\C=C\c2ccccc2)C(=O)NC1=S | 8 | 6.2 |  |  |  | 
